Laboratory results: ChEMBL document CHEMBL4477183, “Antimicrobial Peptide from the Wild Bee Hylaeus signatus Venom and Its Analogues: Structure-Activity Study and Synergistic Effect with Antibiotics” (J Nat Prod, 2016)
The source made the active and inactive calls. No cut-off for these calls is given here.

What was measured:
[1] = test system: Pseudomonas aeruginosa; assay: Antimicrobial activity against Pseudomonas aeruginosa assessed as compact cell levels at 30 uM after 60 mins by negative staining based TEM analysis; format: functional
Summary of the method: (§1)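 P. aeruginosa at 10^8 cfu/mL was exposed to peptide at 30 or 150 μM for 60 min, with untreated cells as control. Cells were centrifuged, washed twice in 0.9% NaCl and adsorbed 5–10 min on Parlodion-carbon-coated copper grids. They were negatively stained 30–40 s with 0.25% phosphotungstic acid (pH 7.3) plus 0.01% BSA, air-dried and imaged by TEM.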

[2] = test system: Micrococcus luteus; assay: Antimicrobial activity against Micrococcus luteus assessed as reduction in bacterial growth after 20 hrs by […]; format: functional
Summary of the method: (§2)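 Broth microdilution in LB (YPG for C. albicans) with 2-fold serial dilutions, final 0.1–100 μM. Mid-log cells grown 3–5 h at 37 °C were added at about 5 × 10^5 cfu/mL, then incubated 20 h at 37 °C with shaking. A540 was read every 15 min to build growth curves. Medium with cells served as growth control; at least three runs in duplicate.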

[3] = test system: Pseudomonas aeruginosa; assay: Antimicrobial activity against Pseudomonas aeruginosa assessed as flagella detachment at 150 uM after 60 mins by negative staining based TEM analysis; format: functional, organism-based; summary of the method: as §1
[4] = test system: Pseudomonas aeruginosa; assay: Induction of cell permeabilization in Pseudomonas aeruginosa assessed as propidium iodide uptake 10 to 100 mins; format: functional, organism-based
Summary of the method: (§3)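 Mid-log P. aeruginosa was washed twice and resuspended in PBS (pH 7) at 10^8 cfu/mL with propidium iodide at 10 μg/mL. Peptide was added by 2-fold serial dilution in PBS (0.625–20 μM), with PBS as blank and octenidine dihydrochloride (4 μM final) as positive control. Plates were kept at 37 °C in the dark for 120 min, reading fluorescence (ex 544/em 620 nm) every minute. Means of at least three measurements.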

[5] = test system: Pseudomonas aeruginosa; assay: Antimicrobial activity against Pseudomonas aeruginosa assessed as flagella attachment level at 30 uM after 60 mins by negative staining based TEM analysis; format: functional, organism-based; summary of the method: as §1
[6] = test system: Escherichia coli; assay: Antimicrobial activity against Escherichia coli assessed as reduction in bacterial growth after 20 hrs by […]; format: functional; summary of the method: as §2
[7] = test system: Staphylococcus aureus; assay: Antimicrobial activity against Staphylococcus aureus clinical isolates from university hospital in Motol assessed as reduction in bacterial growth after 20 hrs by drop diffusion test; format: functional
[8] = test system: Pseudomonas aeruginosa; assay: Antimicrobial activity against Pseudomonas aeruginosa clinical isolates assessed as reduction in bacterial growth after 20 hrs by […]; format: functional; summary of the method: as §2
[9] = test system: Pseudomonas aeruginosa; assay: Antimicrobial activity against Pseudomonas aeruginosa assessed as disruption of cell envelope at 30 uM after 60 mins by negative staining based TEM analysis; format: functional, organism-based; summary of the method: as §1
[10] = test system: Pseudomonas aeruginosa; assay: Antimicrobial activity against Pseudomonas aeruginosa assessed as induction of inner bacterial content leakage at 30 uM after 60 mins by TEM analysis; format: functional, organism-based; summary of the method: as §1
[11] = test system: Pseudomonas aeruginosa; assay: Antimicrobial activity against Pseudomonas aeruginosa assessed as cell damage at 150 uM after 60 mins by negative staining based TEM analysis; format: functional, organism-based; summary of the method: as §1
[12] = test system: Staphylococcus aureus; assay: Antimicrobial activity against Staphylococcus aureus clinical isolates assessed as FIC index in presence of amoxicillin after 20 hrs by drop diffusion test; format: functional
[13] = test system: Staphylococcus aureus; assay: Antimicrobial activity against Staphylococcus aureus clinical isolates from Liberec regional hospital assessed as reduction in bacterial growth after 20 hrs by broth microdilution assay
[14] = test system: Pseudomonas aeruginosa; assay: Antimicrobial activity against Pseudomonas aeruginosa clinical isolates assessed as FIC index in presence of tetracycline after 20 hrs by drop diffusion test; format: functional
[15] = test system: Pseudomonas aeruginosa; assay: Antimicrobial activity against Pseudomonas aeruginosa assessed as induction of cell integrity break down at 30 uM after 60 mins by TEM analysis; format: functional, organism-based; summary of the method: as §1
[16] = test system: Staphylococcus aureus; assay: Antimicrobial activity against Staphylococcus aureus 6271 assessed as reduction in bacterial growth after 20 hrs by broth microdilution assay; settings: Staphylococcus aureus, 6271, 20 h
[17] = test system: Pseudomonas aeruginosa; assay: Antimicrobial activity against Pseudomonas aeruginosa clinical isolates assessed as FIC index in presence of rifampicin after 20 hrs by drop diffusion test; format: functional
[18] = test system: Candida albicans; assay: Antifungal activity against Candida albicans assessed as reduction in fungal growth after 20 hrs by […]; format: functional; summary of the method: as §2
[19] = test system: Staphylococcus epidermidis; assay: Antimicrobial activity against Staphylococcus epidermidis assessed as reduction in bacterial growth after 20 hrs by broth microdilution assay
[20] = test system: Pseudomonas aeruginosa; assay: Antimicrobial activity against Pseudomonas aeruginosa assessed as cell envelope detachment at 150 uM after 60 mins by negative staining based TEM analysis; format: functional, organism-based; summary of the method: as §1
[21] = Hemolytic activity in human type RBC after 1 hr; format: ADME, cell-based, Erythrocyte; settings: red blood cells (erythrocytes), read-out: LC50
Summary of the method: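 Peptides at 2.5–400 μM were incubated with a 4% suspension of human erythrocytes in physiological solution for 1 h at 37 °C, then centrifuged at 250g for 5 min; supernatant A540 was read. Saline-treated cells gave 0% lysis and 0.2% Triton X-100 gave 100%. LC50 is the concentration lysing 50% of cells; duplicates in at least two independent experiments.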

[22] = test system: Pseudomonas aeruginosa; assay: Bactericidal activity against Pseudomonas aeruginosa assessed as reduction in bacterial count at 8 uM after 60 mins by time kill assay; format: functional
Summary of the method: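 Time-kill: P. aeruginosa (final about 5 × 10^5 cfu/mL) in LB with peptide (8 μM) or medium control was incubated 4 h at 37 °C with shaking. Samples were taken at 0–240 min, serially diluted in 0.9% NaCl and plated on LB agar overnight at 37 °C. Viable counts are given as cfu/mL; means of four independent measurements.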

[23] = test system: Bacillus subtilis; assay: Antimicrobial activity against Bacillus subtilis assessed as reduction in bacterial growth after 20 hrs by […]; format: functional; summary of the method: as §2
[24] = test system: Pseudomonas aeruginosa; assay: Antimicrobial activity against Pseudomonas aeruginosa 5482 assessed as reduction in bacterial growth after 20 hrs […]; format: functional; settings: Pseudomonas aeruginosa, 5482, 20 h; summary of the method: as §2
[25] = test system: Pseudomonas aeruginosa; assay: Antimicrobial activity against Pseudomonas aeruginosa assessed as detached cell envelope at 30 uM after 60 mins by negative staining based TEM analysis; format: functional, organism-based; summary of the method: as §1
[26] = test system: Staphylococcus aureus; assay: Antimicrobial activity against Staphylococcus aureus clinical isolates from Liberec regional hospital assessed as reduction in bacterial growth after 20 hrs by […]; format: functional; summary of the method: as §2
[27] = test system: Pseudomonas aeruginosa; assay: Induction of cell permeabilization in Pseudomonas aeruginosa assessed as propidium iodide uptake at 5 to 10 uM after 10 mins; format: functional, organism-based; summary of the method: as §3
[28] = test system: Pseudomonas aeruginosa; assay: Ratio of MIC for Pseudomonas aeruginosa to PC50 for induction of permeabilization in Pseudomonas aeruginosa; format: functional
Summary of the method: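 PC50: washed 10^8 cfu/mL cells in PBS pH 7 with PI 10 μg/mL, peptide 0.31–80 μM, 90 min at 37 °C dark, fluorescence 544/620 nm as % of 4 μM octenidine, interpolated from log-concentration curve.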

[29] = test system: Pseudomonas aeruginosa; assay: Bactericidal activity against Pseudomonas aeruginosa assessed as reduction in bacterial count at 24 uM after 60 mins by time kill assay; format: functional
Summary of the method: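 P. aeruginosa inoculum about 5 × 10^5 cfu/mL in LB mixed 1:1 with LB alone or LB containing test agent at final 8, 24, 80 or 20 μM. Incubation was at 37 °C with shaking for 4 h. Aliquots taken at 0–240 min were serially diluted in 0.9% NaCl and plated on LB agar overnight at 37 °C. Viable cfu/mL were counted; means of four independent measurements.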

Q: With H-GIMSSLMKKLKKIIAK-NH2 as the substance, how does the Activity [1] read?
A: 60%

Q: And the MIC [2]?
A: ≤ 3 µM

Q: What about the Activity [3] of the same substance?
A: Active

Q: What about the Activity [4] of the same substance?
A: Active

Q: And the Activity [5]?
A: Active

Q: What about the MIC [6] of the same substance?
A: 9 µM

Q: And the MIC [7]?
A: 23 µM

Q: What about the MIC [8] of the same substance?
A: 7.4 µM

Q: What about the Activity [9] of the same substance?
A: Active

Q: What about the Activity [10] of the same substance?
A: Active

Q: And the Activity [11]?
A: Active

Q: What about the “fractional inhibitory concentration index (FICI)” value [12] of the same substance?
A: 0.33

Q: And the MIC [13]?
A: 7.6 µM

Q: What about the “fractional inhibitory concentration index (FICI)” value [14] of the same substance?
A: 0.65

Q: And the Activity [15]?
A: Active

Q: What about the MIC [16] of the same substance?
A: 32 µM

Q: And the “fractional inhibitory concentration index (FICI)” value [17]?
A: 0.43

Q: What about the MIC [18] of the same substance?
A: 5.2 µM

Q: What about the MIC [19] of the same substance?
A: 1.9 µM

Q: What about the Activity [20] of the same substance?
A: Active

Q: What about the HC50 at 1 h [21] of the same substance?
A: > 400 µM

Q: What about the “fold change (FC)” value [22] of the same substance?
A: 2

Q: And the MIC [23]?
A: ≤ 7 µM

Q: What about the MIC [24] of the same substance?
A: 5 µM

Q: What about the Activity [25] of the same substance?
A: Active

Q: Which results are given for H-GIWSSLLKKLKKIIAK-NH2?
A: MIC [26]: 4.6 µM; MIC [2]: ≤ 3 µM; Activity [27]: Active; Activity [4]: Dose-dependent effect; MIC [6]: 1.6 µM; Ratio [28]: 30; MIC [7]: 5.3 µM; MIC [8]: 21 µM; fractional inhibitory concentration index (FICI) [12]: 0.4; fractional inhibitory concentration index (FICI) [14]: 0.35; Activity [15]: Dose-dependent effect; MIC [16]: 20 µM; fractional inhibitory concentration index (FICI) [17]: 0.27; MIC [18]: 16 µM; MIC [19]: 1.5 µM; HC50 at 1 h [21]: 165 µM; fold change (FC) [29]: 2; MIC [23]: ≤ 7 µM; MIC [24]: 6.3 µM
